High-throughput results (PubChem)
Lung fibro prol: blocks proliferation of human lung fibroblasts; LL 47 human lung fibroblast viability, ATP luminescence; hits give low values; viability, % at 10 µM; actives 1.1% (n = 85,000); AID 719;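 active = viability at or below 50% in the single dose screen; inactive = viability above 50%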;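 also: compound exposure lasted 72 h before the ATP readout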
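Material: Human LL 47 lung fibroblast cells | Input: 1,150 cells/well | Buffer or medium: IMEM plus 15% FBS | Compound dosing: 0.1% DMSO in all compound wells | Times: Overnight cell rest, 72 h compound treatment at 37 °C | Signal: CellTiter-Glo luminescence measuring cellular ATP | Measure: % viability versus median cells-only luminescence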
HCT116 bCat-KO: beta-catenin-lacking colon tumor cell growth suppression. HCT116 beta-catenin knockout viability, CellTiter-Glo, 60 h; hits give low values. AID 818. actives 1.5% (n = 140,000). viability, % at 10 µM;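 active = viability at or under a set limit, the compound median less 4 SD, cut at about 6% in these data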
HCT116 PTEN-null: suppresses growth of cells with PTEN deletion. viability, % at 10 µM. HCT116 PTEN-null viability, CellTiter-Glo, 60 h; hits give low values. actives 1.2% (n = 140,000);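 active = viability at or below a set limit, 4 SD under the median of all tested compounds, cut at about 3.7% in these data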;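 also: PTEN knockout HCT116 line with beta catenin targeted HCT116 as companion control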
HUVEC inhibit: blocks proliferation of human endothelial cells. HUVEC proliferation, CellTiter-Glo luminescence, 72 h; hits give low values. actives 1.1% (n = 86,000). viability, % at 10 µM (by protocol);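 active = viability at or below 30%; inactive = viability above 30%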
H69AR growth 86K: blocks growth of human H69AR lung tumor cells. H69AR lung tumor viability, ATP luminescence, 72 h; hits give low values. viability, % at 10 µM. actives 6% (n = 85,000);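 active = viability at or below 40%; inactive = viability above 40%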;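 also: multidrug resistant small cell line overexpressing MRP-1 efflux transporter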
A number is an active result; n = inactive; x = not tested or not shown. Only a selection was taken, and hits are over-represented in it overall.

SMILES | Lung fibro prol | HCT116 bCat-KO | HCT116 PTEN-null | HUVEC inhibit | H69AR growth 86K
O=C(Nc1ccccc1)c1ccc(NCCN2CCOCC2)c(S(=O)(=O)N2CCOCC2)c1 | n | n | n | n | n
O=C1CC(c2ccccc2)CC2=C1CN(C1CCCCC1)CN2 (centres undefined) | n | n | n | n | 23
COc1ccc(CNC(=O)c2cc3c(=O)n4ccccc4nc3n(Cc3cccnc3)c2=N)cc1 | n | n | n | n | 27
O=C(c1ccc(C#CC2(O)CCCCC2)cc1)N1CCN(C(c2ccccc2)c2ccccc2)CC1 | n | n | n | n | 34
CCCc1nc(SCC(=O)N2CCC(Cc3ccccc3)CC2)c2c(=O)n(C)c(=O)n(C)c2n1 | n | n | 1.4 | 3.2 | n
Cc1ccc(-n2nnc3c(SCC(=O)NCC4CCCO4)ncnc32)cc1 (centres undefined) | n | n | n | n | n
COc1cc2c(cc1OC)CN(C(C)C(=O)N1CCc3ccccc31)CC2 (centres undefined) | n | n | n | n | 18
CCN(CC)CCNC(=O)C(=O)NCC1OCCN1S(=O)(=O)c1ccc([N+](=O)[O-])cc1 (centres undefined) | x | n | n | x | x
Cc1ccc(S(=O)(=O)N[C@H](C(=O)N2CCC(C(=O)N3CCC[C@H]3C(=O)O)CC2)C(C)C)cc1 | n | n | n | n | n
O=C(N=Nc1c(O)[nH]c2ccc(Cl)cc12)c1cc(-c2cccs2)nc2ccccc12 | x | n | n | x | x
CC1OC23CCCCC2C(C#N)(C(=N)O3)C1(C#N)C#N (centres undefined) | n | n | n | n | n
O=C(c1cccs1)N(C(=O)c1cccs1)c1ccc(Br)cn1 | n | n | n | n | 27
CCCCC(=O)Nc1c(C)cc(C)cc1Cl | n | n | n | n | n
COc1ccc(CCN2C(=O)c3[nH]nc(-c4ccccc4O)c3C2c2cccc(O)c2)cc1OC (centres undefined) | n | n | n | n | n
CCOC(=O)Nc1cc(=O)c2ccccc2o1 | x | n | n | n | 14
CN(C)CCN(C)Cc1ccccc1Sc1cccc2ccccc12 | x | 1.2 | 1.5 | x | x
COc1ccc(-c2c3c(nc4sc5c(Cl)nc(C)nc5c24)CCC3)cc1 | x | 1.2 | 1.5 | x | x
O=C(Cc1cccc2ccccc12)N1CCCc2ccccc21 | n | n | n | n | n
Cc1nc([N+](=O)[O-])c(Br)n1CC(=O)c1ccccc1 | n | n | n | n | 35
CCN(CC)C(=O)c1cc(C(C)(C)C)c(O)c(C(C)(C)C)c1 | x | n | n | x | x
CC(C)(C)c1ccc(CN2C3=NCCCN3c3ccccc32)cc1 | n | 3.9 | 2.9 | n | 15
COc1ccc(/C=C/C(=O)C(C(N)=O)=C2SCCS2)cc1 | x | n | n | x | x
Cc1nnnn1CC(=O)Nc1ccccc1[N+](=O)[O-] | x | n | n | x | x
COc1ccc(C(=O)Nc2cccc(C)c2)cc1S(=O)(=O)N1CCOCC1 | n | n | n | n | n
CCN(CC)S(=O)(=O)c1ccc(OC)c(NC(=O)CSc2cc(Cl)ccc2Cl)c1 | x | n | n | x | x
SMILES | Lung fibro prol | HCT116 bCat-KO | HCT116 PTEN-null | HUVEC inhibit | H69AR growth 86K
COc1ccc(C(=O)/C=C/c2ccc(F)cc2)c(OC(=O)c2ccc([N+](=O)[O-])cc2)c1 | x | n | 3.3 | x | x
COc1ccc(NC(=O)c2oc3ccccc3c2NC(=O)COc2ccccc2OC)c(OC)c1 | n | n | n | 7.2 | 19
CC1Cc2ccccc2N1C(=O)c1ccnc(C(C)(C)C)c1 (centres undefined) | n | n | n | n | n
CCN(CC)S(=O)(=O)c1cccc(C(=O)OCC(=O)c2ccc3c(c2)OCCO3)c1 | x | n | n | x | x
CCN(CC)CCNc1c2c(c(C#N)c3nc4ccccc4n13)CCCC2 | n | n | 3.6 | n | 33
Cc1ccc(C2CC(C(F)(F)F)n3ncc(C(N)=O)c3N2)cc1 (centres undefined) | n | n | n | n | n
Cc1nc(NCc2ccco2)c(C#N)c2c1COC(C)(C)C2 | n | n | n | n | n
CCOc1ccc2noc3c2c1C(=O)c1ccccc1-3 | x | n | n | x | x
COc1ccccc1CNC(=O)c1nn(-c2ccc(C)cc2)c(=O)c2c1c1ccccc1n2C | n | n | n | n | 5.2
CCCOc1ccc(OCCN2CCCC(C)C2)cc1 (centres undefined) | x | n | n | x | x
Cc1cccnc1NCc1ccc(O)c2ncccc12 | n | 3.9 | 2.5 | n | 13
Cc1occc1-c1nnc(SCC(=O)NCc2cccs2)n1-c1ccc(F)cc1 | n | n | n | 29 | n
Cc1ccc(-c2nn3c(-c4ccco4)nnc3c3ccccc23)cc1S(=O)(=O)NCC1CCCO1 (centres undefined) | n | n | n | n | 15.6
O=C(Cn1ncc(Cl)c(Cl)c1=O)c1ccc(Cl)cc1 | 2.6 | 1.7 | 2.0 | 2.6 | 1.4
CCOC(=O)C(C)(C)NS(=O)(=O)c1ccc(Cl)c([N+](=O)[O-])c1 | x | n | n | x | x
